Data set [1] concerns Human immunodeficiency virus 1. Description: Antiviral activity against wild type HIV1 NL4-3 in human HeLaP4 cells assessed as beta-galactosidase activity after 48 hrs. Format: functional, organism-based. In a few lines: (§1)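 Cells plated at 5000/well, incubated 48 h, then medium replaced with compound (0.00128 to 4 µM). Infection 4 h later with cell-free NL4-3 virus equivalent to 100 ng p24. At 48 h postinfection cells lysed in PBS with 0.1% NP-40 and 5 mM MgCl2. β-Galactosidase read with chlorophenol red β-D-galactopyranoside. EC50 taken from dose-response curves.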

Data set [2] is described as follows: Selectivity index, ratio of CC50 for human HeLaP4 cells to EC50 for HIV1 NL4-3. The data set is classed as toxicity, cell-based. Conditions: read-out: Ratio CC50/EC50. In outline: (§2)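 Viability by WST-1 absorbance at 570 nm relative to drug-free control. Divided by EC50 from the 48 h β-galactosidase infection assay with NL4-3 in the same cell type.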
The subject of data set [3] is Human immunodeficiency virus 1. Description: Antiviral activity against wild type HIV1 NL4-3 in human TZM-b1 cells assessed as beta-galactosidase activity after 48 hrs. Conditions: Human immunodeficiency virus 1, NL4-3, TZM-b1, 48 h. Format: functional, organism-based. In a few lines:
as §1

Data set [4] concerns Human immunodeficiency virus 1. Description: Antiviral activity against HIV1 NL4-3 with Y181C mutant in human TZM-b1 cells assessed as beta-galactosidase activity after 48 hrs by single round replication assay. The data set is classed as functional, organism-based. Conditions: Human immunodeficiency virus 1, NL4-3, TZM-b1, 48 h. In outline: (§3)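 TZM-bl cells (DMEM, 5% heat-inactivated FBS) plated at 5000 cells/well and grown 48 h. Medium replaced with compound at 0.00128–4 µM. After 4 h, cells infected with NL4-3-derived RT-mutant virus equal to 100 ng p24. Virus stocks came from HEK293 cells transfected with sequence-verified mutant clones. At 48 h, cells lysed in PBS/0.1% NP-40/5 mM MgCl2 and β-galactosidase read with CPRG. EC50 taken from dose-response curves.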

The subject of data set [5] is Human immunodeficiency virus 1. Kind of data set: Antiviral activity against HIV1 NL4-3 with K103N/V108I double mutant in human TZM-b1 cells assessed as beta-galactosidase activity after 48 hrs by single round replication assay. Conditions: Human immunodeficiency virus 1, NL4-3, TZM-b1, 48 h.
Data set [6] concerns Human immunodeficiency virus 1. Description: Antiviral activity against HIV1 NL4-3 in human TZM-b1 cells assessed as beta-galactosidase activity after 48 hrs by single round replication assay. Conditions: Human immunodeficiency virus 1, NL4-3, TZM-b1, 48 h.
Data set [7] concerns Human immunodeficiency virus 1. Description: Antiviral activity against HIV1 NL4-3 with L100I mutant in human TZM-b1 cells assessed as beta-galactosidase activity after 48 hrs by single round replication assay. The data set is classed as functional, organism-based. Conditions: Human immunodeficiency virus 1, NL4-3, TZM-b1, 48 h. In a few lines:
as §3

Data set [8] deals with Human immunodeficiency virus 1. Kind of data set: Antiviral activity against HIV1 NL4-3 with V108I mutant in human TZM-b1 cells assessed as beta-galactosidase activity after 48 hrs by single round replication assay. The data set is classed as functional, organism-based. Conditions: Human immunodeficiency virus 1, NL4-3, TZM-b1, 48 h. In outline:
as §3

Data set [9] relates to Human immunodeficiency virus 1. Description: Antiviral activity against HIV1 NL4-3 with L100I/V108I double mutant in human TZM-b1 cells assessed as beta-galactosidase activity after 48 hrs by single round replication assay. The data set is classed as functional, organism-based. Conditions: Human immunodeficiency virus 1, NL4-3, TZM-b1, 48 h. In outline: as §3
The test system of data set [10] is Human immunodeficiency virus 1. Description: Antiviral activity against HIV1 NL4-3 with K103N mutant in human TZM-b1 cells assessed as beta-galactosidase activity after 48 hrs by single round replication assay. Conditions: Human immunodeficiency virus 1, NL4-3, TZM-b1, 48 h. Format: functional, organism-based. In outline: as §3
The test system of data set [11] is Human immunodeficiency virus 1. Description: Antiviral activity against HIV1 NL4-3 with K103N/Y181C double mutant in human TZM-b1 cells assessed as beta-galactosidase activity after 48 hrs by single round replication assay. Conditions: Human immunodeficiency virus 1, NL4-3, TZM-b1, 48 h.
A short description of data set [12]: Selectivity index, ratio of CC50 for human TZM-b1 cells to EC50 for HIV1 NL4-3. Format: toxicity, cell-based. Conditions: read-out: Ratio CC50/EC50. In a few lines:
as §2

Data set [13] deals with Human immunodeficiency virus 1. Description: Antiviral activity against HIV1 NL4-3 with K103N/L100I double mutant in human TZM-b1 cells assessed as beta-galactosidase activity after 48 hrs by single round replication assay. Format: functional, organism-based. Conditions: Human immunodeficiency virus 1, NL4-3, TZM-b1, 48 h. In a few lines:
as §3

[14] abbreviates: Human immunodeficiency virus 1, NL4-3, HeLaP4, 48 h.

`CCOC(=O)c1c(OC2CCCC(C)C2)c(CC)c(C)[nH]c1=O` (stereo unspecified): the EC50 (in general, the midpoint of the concentration-response curve) in data set [1] (setting [14]) is 520 nM. Besides, the selectivity ratio in data set [2] came out at 192.

As for `CCOC(=O)c1c(OC2CC(C)CC(C)C2)c(CC)c(C)[nH]c1=O` (stereo in doubt; 10B), in [1] (setting [14]), the EC50 was 85 nM.

Take `CCc1c(C)[nH]c(=O)c(C)c1O[C@@H]1C[C@H](C)C[C@H](C)C1`: the EC50 in data set [3] is 2 nM; in data set [4] it was 893 nM; in data set [5], 5100 nM; in data set [6], above 10000 nM; in data set [7], 203 nM; in data set [8] it was 121 nM. Moreover, the EC50 in data set [9] worked out at 833 nM; in data set [10], 142 nM; in data set [11], 1200 nM; in [13], 1400 nM. Besides, the selectivity ratio in data set [12] turned out to be 40000.

Consider `CCc1c(OC2CC(C)CC(C)C2)cc(=O)[nH]c1C` (stereo unspecified), for which the EC50 in [3] is 275 nM. Besides, the selectivity ratio in [12] is 200.

In the case of `CCc1c(C)[nH]c(=O)c(CO)c1O[C@@H]1C[C@H](C)C[C@H](C)C1`, in [3], the EC50 came out at 121 nM. In addition, in data set [12], the selectivity ratio is above 826.

Take `CCOC(=O)c1c(O[C@H]2C[C@H](C)C[C@H](C)C2)c(CC)c(C)[nH]c1=O`: in data set [1] (setting [14]), the concentration for a half-maximal effect (EC50) was 236 nM.

With `CCc1c(C)[nH]c(=O)c(C(=O)O)c1OC1CCCCC1`, in data set [1] (setting [14]), the EC50 is above 10000 nM.

For the compound `CCOC(=O)c1c(OC2CC(C)(C)CC(C)(C)C2)c(CC)c(C)[nH]c1=O`, the EC50 in data set [1] (setting [14]) was 258 nM. Moreover, the selectivity ratio in [2] stood at 112.

For the compound `CCOC(=O)c1c(OC2CC(C)CC(C)C2)c(CC)c(C)[nH]c1=O` (stereo in doubt; 10), in data set [1] (helap4), the EC50 was found to be 43 nM.

Regarding `CCOC(=O)c1c(OC2CCCC(C)C2C)c(CC)c(C)[nH]c1=O` (stereo unspecified), in data set [1] (setting [14]), the EC50 amounted to 13 nM. In addition, the selectivity ratio in data set [2] stood at 2620.

For `CCc1c(C)[nH]c(=O)c(Br)c1O[C@@H]1C[C@H](C)C[C@H](C)C1`, the EC50 in [3] was below 1 nM; in [4], 138 nM; in [5], 780 nM; in data set [6], 6300 nM; in [8], 1 nM; in [9], 38 nM. Besides, the results for the EC50 in data set [10], in [11] and in data set [13] were 9 nM, 523 nM and 68 nM, respectively. Besides, in data set [12], the selectivity ratio is above 28000.

As for `CCOC(=O)c1c(OC2C(C)CCCC2C)c(CC)c(C)[nH]c1=O` (stereo unspecified), in data set [1] (setting [14]), the EC50 was 955 nM. The selectivity ratio in [2] was 78.

On to `CCc1c(C)[nH]c(=O)c([N+](=O)[O-])c1O[C@@H]1C[C@H](C)C[C@H](C)C1`, for which the EC50 was below 1 nM in data set [3]; 279 nM in data set [4]; above 10000 nM in data set [5]; above 10000 nM in data set [6]; 9 nM in data set [7]; 2 nM in data set [8]. In addition, the EC50 is 8300 nM in [9], 177 nM in [10] and above 10000 nM in data set [13]. For the same compound, the selectivity ratio in data set [12] was above 37000.

As to `CCOC(=O)c1c(OC2CCC(CC)CC2)c(CC)c(C)[nH]c1=O` (stereo unspecified), the EC50 in data set [1] (setting [14]) was above 4000 nM. Moreover, the selectivity ratio in [2] was below 14.

Turning to `CCc1c(C)[nH]c(=O)c(C(C)(C)O)c1O[C@@H]1C[C@H](C)C[C@H](C)C1`, the EC50 in [3] is below 1 nM. In addition, the selectivity ratio in data set [12] is above 100000.

With `CCc1c(C)[nH]c(=O)c(N)c1O[C@@H]1C[C@H](C)C[C@H](C)C1`, the EC50 in data set [1] (setting [14]) was 1200 nM. Moreover, the selectivity ratio in data set [2] is 83.

Turning to `Cc1ccnc2c1NC(=O)c1cccnc1N2C1CC1` [NEVIRAPINE], the EC50 was 39 nM in data set [3]; above 10000 nM in data set [4]; above 10000 nM in [5]; above 10000 nM in data set [6]; 252 nM in [7]; 792 nM in [8]. In addition, the EC50 in data set [9] is above 10000 nM; in [10], 3300 nM; in data set [13], above 10000 nM.

As to `CCOC(=O)c1c(S[C@@H]2C[C@H](C)C[C@H](C)C2)c(CC)c(C)[nH]c1=O`, the EC50 in data set [3] was 116 nM. Besides, in data set [12], the selectivity ratio was 862.

For the compound `CCOC(=O)c1c(OC2CCCCC2Cl)c(CC)c(C)[nH]c1=O` (stereo unspecified), in data set [1] (setting [14]), the EC50 is above 3000 nM. Besides, the selectivity ratio in data set [2] is below 33.

Values taken from ChEMBL document CHEMBL1136985, “New pyridinone derivatives as potent HIV-1 nonnucleoside reverse transcriptase inhibitors” (J Med Chem, 2009).
